Measurements: PubChem BioAssay AID504382 (The Scripps Research Institute Molecular Screening Center, 2011)
Hit rate of the full screen: of about 2,500 compounds, about 460 (18%) were called active. Only a sample is shown. Values without a mark were called inactive.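 Rule for the calls: active = mean activation above a cutoff of low control average plus 3 SD from the earlier screen (cut at about 12% in these data); inactive = the rest.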

Assay: IANBD-channel fluorescence artefacts in buffer – biochemical, artefact control for cardiac RTF calcium sensitizer project, confirmation (AID 504382)
Settings: IANBD fluorescence interference counterscreen, EC20 Ca2+, at 7.2 µM, stronger effect = higher value, scaled: EC20 calcium 0, EC100 calcium 100
How it was run: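 Medium: MOPS buffer, 190 mM, with KCl, MgCl2, EGTA, NTA, DTT, pH 7.20; Dosing: one dose of 7.2 µM, 0.7% DMSO; Probe or stimulus: calcium at EC20 level, 0.472 mM final; Incubation: 15 min, 25 °C; Evaluation: compound fluorescence interference relative to control well signal range; Signal: fluorescence, 480/540 nm.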

**Q.** Which fluorescence artifact activation does the source give for `CN1CCN(S(=O)(=O)c2cccc(C(=O)Oc3cccc(Br)c3)c2)CC1` here?
**A.** 0.74%

**Q.** For `O=C(Nc1nc(-c2nc3ccccc3s2)cs1)C1COc2ccccc2O1` (stereo unspecified), which fluorescence artifact activation is on record?
**A.** 11.1%

**Q.** For `CN(C)c1ccc(/C=N/N(CCO)C2=NS(=O)(=O)c3ccccc32)cc1`, which fluorescence artifact activation is on record?
**A.** 0.26%

**Q.** For `CN(N=Nc1nc[nH]c1C(=O)NN)C1CCCCC1`, which fluorescence artifact activation is on record?
**A.** 0.38%

**Q.** With `COc1ccc(/C=C2\Oc3cc(OCC(=O)N4CCC[C@H]4C(=O)O)ccc3C2=O)c(OC)c1` as the compound, how does the fluorescence artifact activation read?
**A.** 5.17%

**Q.** With `COc1cccc2cc(-c3nc(-c4cccs4)cs3)c(=O)oc12` as the compound, how does the fluorescence artifact activation read?
**A.** -0.05%

**Q.** With `CN(C)c1ccc(C2C=C(c3ccc(Cl)cc3OC(F)F)Nc3ncnn32)cc1` (stereo unspecified) as the compound, how does the fluorescence artifact activation read?
**A.** 28.8% (active)

**Q.** For `CCN(CC)c1ccc(C=Nc2cc(C)ccc2C)c(O)c1`, which fluorescence artifact activation is on record?
**A.** 1.34%

**Q.** Which fluorescence artifact activation does the source give for `O=C(O)CCNc1cc(N2CCN(C(=O)c3ccco3)CC2)c2noc3c2c1C(=O)c1ccccc1-3` here?
**A.** -0.01%

**Q.** Which fluorescence artifact activation does the source give for `C=CCn1c(C)c(C(C)=O)c(N2CCN(c3ccccc3)CC2)nc1=S` here?
**A.** 28.9% (active)

**Q.** For `Cc1cccn2c(=O)c(/C=C3\SC(=S)N(CC(C)C)C3=O)c(NCCCOC(C)C)nc12`, which fluorescence artifact activation is on record?
**A.** 17.1% (active)

**Q.** For `COc1cc(/C=C(\C#N)c2nc3ccccc3[nH]2)ccc1O`, which fluorescence artifact activation is on record?
**A.** 0.06%

**Q.** For `Cc1ccc(OCCCC(=O)NC2CCCCC2)cc1`, which fluorescence artifact activation is on record?
**A.** 0%

**Q.** For `C#CCN1C(=O)S/C(=C/C=C/c2ccc(N(C)C)cc2)C1=O`, which fluorescence artifact activation is on record?
**A.** 0.36%

**Q.** With `O=C(Nc1ccc2c(c1)OCCO2)c1cccc(Cl)c1Cl` as the compound, how does the fluorescence artifact activation read?
**A.** 13.6% (active)

**Q.** Which fluorescence artifact activation does the source give for `CCOc1ccccc1C1C(C#N)=C(N)SC(N)=C1C#N` here?
**A.** 0.08%

**Q.** For `CCOc1c2ccc(C(=O)NCc3ccc(C)cc3)cc2nn1CCOC`, which fluorescence artifact activation is on record?
**A.** 0.08%

**Q.** For `Cc1ccc(C2NC(=O)c3c(sc4c3CCN(C)C4)N2)o1` (stereo unspecified), which fluorescence artifact activation is on record?
**A.** 0.12%

**Q.** Which fluorescence artifact activation does the source give for `O=C1c2ccccc2-c2c1cccc2C(=O)N1CCCCCC1` here?
**A.** 0.15%

**Q.** For `C[n+]1ccc(/C=C/c2c[nH]c3ccccc23)cc1`, which fluorescence artifact activation is on record?
**A.** 57.3% (active)

**Q.** With `Clc1cccc(C[n+]2cc(-c3ccccc3)n3c2CCC3)c1` as the compound, how does the fluorescence artifact activation read?
**A.** -0.06%

**Q.** With `Cc1ccc(Cn2nc(C)c(NC(=O)C3(C)CC3(Br)Br)c2C)cc1` (stereo unspecified) as the compound, how does the fluorescence artifact activation read?
**A.** 6.32%

**Q.** For `Cc1cc(C)c[n+](-c2[nH]c(=O)sc2/C=N/NC([S-])=Nc2ccccc2)c1`, which fluorescence artifact activation is on record?
**A.** 0.17%

**Q.** Which fluorescence artifact activation does the source give for `CC(=O)c1cc(NC(=O)c2ccc(Cl)cc2)c(=O)oc1/C=C/N(C)C` here?
**A.** 0.02%

**Q.** Which fluorescence artifact activation does the source give for `Cc1cc(/C=C2/C(=O)N(C)C(=S)N2C)ccc1N1CCCC1` here?
**A.** 23.6% (active)

**Q.** With `Cc1ccccc1N1C(=O)c2cccc3c(N(C)CCO)ccc(c23)C1=O` as the compound, how does the fluorescence artifact activation read?
**A.** -0.04%

**Q.** For `Fc1ccc(C2=CC(c3ccc(Br)o3)n3ncnc3N2)cc1` (stereo unspecified), which fluorescence artifact activation is on record?
**A.** 0.34%

**Q.** With `O=C(Oc1cc2oc(=O)c3c(c2cc1Cl)CCCC3)c1cccs1` as the compound, how does the fluorescence artifact activation read?
**A.** 0.11%

**Q.** For `COc1c(O)cccc1-c1nnn(CCC(=O)OCC(=O)c2ccccc2)n1`, which fluorescence artifact activation is on record?
**A.** 10.9%

**Q.** Which fluorescence artifact activation does the source give for `COc1ccc(N=Cc2sc(O)c3ccccc23)cc1` here?
**A.** 27.5% (active)

**Q.** Which fluorescence artifact activation does the source give for `Oc1cccc(Nc2nc(O)c(/C=C3\C=Nc4ccccc43)s2)c1` here?
**A.** 43% (active)

**Q.** For `COc1ccc(Cl)cc1-c1nc(SCC(=O)NC(C)C)n[nH]1`, which fluorescence artifact activation is on record?
**A.** 0.53%

**Q.** Which fluorescence artifact activation does the source give for `Cc1cc([N+](=O)[O-])nn1CC(=O)Nc1c(C)n(C)n(-c2ccccc2)c1=O` here?
**A.** 3.39%

**Q.** For `CSc1nc2c(c(=O)[nH]c(=O)n2C)n1CCCc1ccccc1`, which fluorescence artifact activation is on record?
**A.** 0.1%

**Q.** For `CC(Sc1nc2ncc(Cl)cc2[nH]1)C(=O)Nc1ccc(C(N)=O)cc1` (stereo unspecified), which fluorescence artifact activation is on record?
**A.** -0.03%

**Q.** Which fluorescence artifact activation does the source give for `Cc1ccc2[nH]cc(/C=C/c3cc[n+](C)cc3)c2c1` here?
**A.** -0.07%

**Q.** Which fluorescence artifact activation does the source give for `CC(=O)Oc1ccc2c(c1)Oc1cc(OC(C)=O)ccc1C21OC(=O)c2ccccc21` here?
**A.** 13.6% (active)

**Q.** With `CC1CCN(S(=O)(=O)c2ccc(N=NC3=C(O)CC(C)(C)CC3=O)cc2)CC1` as the compound, how does the fluorescence artifact activation read?
**A.** 1.03%

**Q.** For `CCN(CC)c1ccc(/C=C2\SC(N)=NC2=O)cc1`, which fluorescence artifact activation is on record?
**A.** 18.7% (active)

**Q.** Which fluorescence artifact activation does the source give for `O=C(/C=C/c1nc2ccccc2s1)N1CCCCCC1` here?
**A.** 7.06%

**Q.** For `CCCCc1ccc(NC(=O)c2cnccn2)cc1`, which fluorescence artifact activation is on record?
**A.** 9.08%

**Q.** For `COc1ccc(CC(=O)NNC(=O)c2ccncc2)cc1`, which fluorescence artifact activation is on record?
**A.** 0.18%

**Q.** Which fluorescence artifact activation does the source give for `COc1ccc(C2C(C#N)=C(N)SC(N)=C2C#N)cc1OC` here?
**A.** 0.15%

**Q.** With `CCCCN(C(=O)c1ccc2c(c1)OCCO2)c1c(N)n(CCCC)c(=O)[nH]c1=O` as the compound, how does the fluorescence artifact activation read?
**A.** -0.02%

**Q.** With `Nc1ccc2c(O)cc(S(=O)(=O)O)cc2c1` as the compound, how does the fluorescence artifact activation read?
**A.** 0.19%

**Q.** With `CCOC(=O)/C(C#N)=C(C)/C=C1\Sc2ccccc2N1CC` as the compound, how does the fluorescence artifact activation read?
**A.** 4.14%

**Q.** With `O=C1c2ccccc2-c2onc3ccc(N4CCCC4)c1c23` as the compound, how does the fluorescence artifact activation read?
**A.** 0.15%

**Q.** Which fluorescence artifact activation does the source give for `COc1ccc(CNc2oc(COc3ccccc3)nc2C#N)cc1` here?
**A.** 21.9% (active)

**Q.** For `Cn1cnnc1Sc1nc2ccccc2nc1NS(=O)(=O)c1ccccc1`, which fluorescence artifact activation is on record?
**A.** 4.87%

**Q.** Which fluorescence artifact activation does the source give for `O=C(N/N=C\c1c(O)ccc2ccccc12)c1cncc(Br)c1` here?
**A.** 0.16%

**Q.** With `CC(=O)Nc1ccc(Nc2cc(N(C)C)c3nonc3c2[N+](=O)[O-])cc1` as the compound, how does the fluorescence artifact activation read?
**A.** 33.2% (active)

**Q.** For `CCOCCCNS(=O)(=O)c1ccc(NC(=O)c2ccc(OC)c([N+](=O)[O-])c2)cc1`, which fluorescence artifact activation is on record?
**A.** 0.52%

**Q.** With `O=C1/C(=C\c2cc(Cl)c(O)c(Cl)c2)SC(=S)N1Cc1ccccc1` as the compound, how does the fluorescence artifact activation read?
**A.** -0.11%

**Q.** For `N#Cc1cccc(NC(=S)Nc2ccccc2)c1`, which fluorescence artifact activation is on record?
**A.** 0.03%

**Q.** For `O=C(Nc1ccc(C(=O)N2CCOCC2)cc1)Nc1cccc(Cl)c1`, which fluorescence artifact activation is on record?
**A.** 8.09%

**Q.** Which fluorescence artifact activation does the source give for `COc1ccc(CCNc2cc(C)[nH]c(=O)c2)cc1OC` here?
**A.** 0.6%
